Results reported in PMC2882023 (The Journal of neuroscience : the official journal of the …, 2010).
Counter-ions that a name gives are not always drawn. Like-named read-outs stand apart in the source and are kept apart here.

What was measured:
[1] = test system: micturition reflex contractions; assay type: in vivo, Sprague-Dawley rats; details: i.t.; for intercontraction interval (ICI): anaesthetized rats, mean ± SEM; for intercontraction interval (ICI), extent of prolongation over the dose range: across the doses tested
In short: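 Urethane-anaesthetised (1.2 g/kg i.p.) adult female rats, 200–280 g, with an intrathecal catheter tip at L1 placed ≥1 d earlier. Ureters and urethral orifice ligated. Bladder saline-infused at 100 μl/min to micturition threshold, then 3–5 μl/min. After ≥10 min stable baseline, vehicle (saline or 5% DMSO/saline), then escalating i.t. doses (10 μl + 10 μl saline flush, ≥8 min apart). ICI from intravesical pressure; n = 5–15; repeated-measures ANOVA/Bonferroni.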

P2X3 = details: ref Gever et al., 2006; Carter et al., 2009; cited from earlier work
P2X2/3 = details: ref Gever et al., 2006; Carter et al., 2009; cited from earlier work
[2] = ref Wu et al. 2004; cited from earlier work
hP2X2/3 = target: T1, hP2X2/3 (Homo sapiens, UniProt P56373+Q9UBL9); assay type: cell-based; details: αβmeATP or ATP-evoked calcium flux, 1321N1 cells, n = 15
T1 sequence (Q9UBL9 1-471): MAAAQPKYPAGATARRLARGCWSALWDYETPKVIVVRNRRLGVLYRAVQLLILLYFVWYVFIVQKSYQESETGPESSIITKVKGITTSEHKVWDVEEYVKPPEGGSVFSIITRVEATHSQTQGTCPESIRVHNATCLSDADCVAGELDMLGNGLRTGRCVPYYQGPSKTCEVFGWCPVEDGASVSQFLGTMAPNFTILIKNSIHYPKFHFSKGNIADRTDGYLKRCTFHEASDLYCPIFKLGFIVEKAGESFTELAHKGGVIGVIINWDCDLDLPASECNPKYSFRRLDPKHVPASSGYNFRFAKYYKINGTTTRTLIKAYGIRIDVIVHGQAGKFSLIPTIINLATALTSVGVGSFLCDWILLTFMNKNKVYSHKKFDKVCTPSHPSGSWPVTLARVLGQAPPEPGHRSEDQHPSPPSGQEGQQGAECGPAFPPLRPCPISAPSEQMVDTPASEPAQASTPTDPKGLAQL
T1 sequence (P56373 1-397): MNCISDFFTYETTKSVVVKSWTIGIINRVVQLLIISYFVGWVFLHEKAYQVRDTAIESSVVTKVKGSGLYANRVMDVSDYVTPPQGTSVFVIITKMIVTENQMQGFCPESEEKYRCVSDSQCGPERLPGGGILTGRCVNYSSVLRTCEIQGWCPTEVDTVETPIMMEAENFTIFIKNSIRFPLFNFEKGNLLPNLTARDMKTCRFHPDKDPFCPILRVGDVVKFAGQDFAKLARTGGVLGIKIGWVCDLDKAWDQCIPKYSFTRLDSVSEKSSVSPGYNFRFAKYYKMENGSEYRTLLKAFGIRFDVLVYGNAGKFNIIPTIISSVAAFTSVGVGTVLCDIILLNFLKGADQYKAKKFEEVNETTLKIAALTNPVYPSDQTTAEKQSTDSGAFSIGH
In short: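 Cytosolic calcium flux was read in Fluo-3-loaded 1321N1 astrocytoma cells transfected with cloned human P2X2/3 receptors. Flux was evoked by αβmeATP or ATP, at an agonist level set per receptor subtype, with test compound present. Inhibition was expressed as pIC50 ± SEM from 15 determinations.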

other P2X receptors = assay: calcium flux selectivity over other P2X receptors; assay type: cell-based; details: up to a concentration of 10 μM
In short: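 Off-target P2X subtypes were tested in Fluo-3-loaded CHOK1 cells (recombinant human P2X1, human P2X4, rat P2X5 or human P2X7) and 1321N1 astrocytoma cells (cloned human P2X2). Intracellular calcium flux was evoked by αβmeATP or ATP, at a level varied by subtype, with test compound present. pIC50 was derived with n = 3 per receptor.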

[3] = test system: pERK-positive cells in L6 spinal cord; assay: spinal ERK activation; assay type: in vivo, Sprague-Dawley rats; details: 300 nmol, i.t., 10 min before 1% acetic acid intravesically; n = 4
In short: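 Separate experiment in urethane-anaesthetised bladder-cannulated female rats: ≥1 h post-cannulation, i.t. test compound (300 nmol) or 5% DMSO; 10 min later, 700 μl 1% acetic acid intravesically for 2 min (sham: vehicle, no acid, 12 min). Perfusion-fixed (4% paraformaldehyde/picric acid); 20 μm L6 cryosections. Anti-phospho-p44/42 (Thr202/Tyr204) staining with tyramide amplification and FITC. Four rats/group, three sections each, blind counting; one-way ANOVA/Tukey.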

[4] = test system: 75 receptors, channels, enzymes, and transporters; assay: Cerep screen of 75 receptors, channels, enzymes and transporters; assay type: binding; details: 10 μM, 75 targets
more than 100 kinases = assay: Ambit kinase screen; assay type: binding; details: 10 μM
P2X1 = details: ref Gever et al., 2006; Carter et al., 2009; cited from earlier work

Row | SMILES | intercontraction interval (ICI) ([1]; 10 nmol) | intercontraction interval (ICI), extent of prolongation over the dose range [1] | pIC50 at P2X3 (P2X3) | pIC50 at P2X2/3 (P2X2/3) | intercontraction interval (ICI) ([1]; 1 nmol) | further results
1 | Cc1nc(N=Nc2ccc(S(=O)(=O)O)cc2S(=O)(=O)O)c(COP(=O)(O)O)c(C=O)c1O [PPADs, pyridoxal-phosphate-6-azophenyl-2′,4′,-disulphonic acid] | 3.50 ± 1.15 min | more than 2 min | 6 | 6 |  | 
2 | Nc1ncnc2c1ncn2[C@@H]1O[C@H](COP(=O)(O)CP(=O)(O)OP(=O)(O)O)[C@@H](O)[C@H]1O [αβmeATP, α,β-methylene-ATP] |  | up to 10 min |  |  | 8.45 ± 2.48 min | lowest significant dose for prolonging the ICI [1]: 1 nmol
3 | O=C(O)c1cc(C(=O)O)c(C(=O)N(Cc2cccc(Oc3ccccc3)c2)[C@H]2CCCc3ccccc32)cc1C(=O)O [A-317491] |  |  |  |  |  | CNS permeability [2]: negligible CNS permeability
4 | C#Cc1cc(Oc2cnc(N)nc2N)c(C(C)C)cc1OC [AF-792] |  |  |  |  |  | pIC50 ± SEM (hP2X2/3): 7.94 ± 0.08; inhibition at other P2X receptors (other P2X receptors): no inhibition; intercontraction interval (ICI) ([1]; 100 nmol): 8.00 ± 1.67 min; intercontraction interval (ICI) ([1]; 300 nmol): 9.33 ± 2.50 min; number of pERK-positive cells in L6 spinal cord segment [3]: 43.0 ± 9.6 cells/ section; inhibition of radioligand binding or function [4]: little or no inhibition; inhibition of radioligand binding or function (more than 100 kinases): little or no inhibition
5 | Nc1ncnc2c1ncn2[C@@H]1O[C@H](COP(=O)(O)OP(=O)(O)OP(=O)(O)O)[C@H]2OC3(O[C@H]21)C([N+](=O)[O-])=CC(=[N+]([O-])[O-])C=C3[N+](=O)[O-] (some centres unmarked) [TNP-ATP, 2′,3′-O-(2,4,6-trinitrophenyl) adenosine 5′-triphosphate monolithium trisodium salt] | 4.28 ± 1.21 min |  | 9 | 8.4 | 4.64 ± 1.30 min | pIC50 at P2X1 (P2X1): 8.22
